Laboratory results as given in the M2OR odorant receptor database.

Columns and labels:
Settings in all cases: stereoisomer not certain
UniProt Q8VF52 = target: T1, UniProt Q8VF52
T1 sequence (whole entry): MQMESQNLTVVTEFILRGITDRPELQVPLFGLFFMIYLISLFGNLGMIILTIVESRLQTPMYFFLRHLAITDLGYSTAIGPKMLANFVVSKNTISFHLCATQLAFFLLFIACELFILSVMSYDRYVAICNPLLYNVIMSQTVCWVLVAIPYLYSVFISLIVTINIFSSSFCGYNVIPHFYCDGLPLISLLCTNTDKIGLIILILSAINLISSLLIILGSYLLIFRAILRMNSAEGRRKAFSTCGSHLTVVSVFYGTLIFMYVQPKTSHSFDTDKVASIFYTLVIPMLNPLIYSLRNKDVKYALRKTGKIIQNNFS
Summary of the method: (§1)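 Each entry records the cell line, G-protein, co-transfected protein and tags used. Methods varied with the source, often transient luciferase assays in mammalian cell lines. A receptor–molecule pair is called responsive (active) if the original authors judged its signal statistically different from baseline and non-responsive (inactive) otherwise.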

UniProt Q8VFM8 = target: T2, UniProt Q8VFM8
T2 sequence (whole entry): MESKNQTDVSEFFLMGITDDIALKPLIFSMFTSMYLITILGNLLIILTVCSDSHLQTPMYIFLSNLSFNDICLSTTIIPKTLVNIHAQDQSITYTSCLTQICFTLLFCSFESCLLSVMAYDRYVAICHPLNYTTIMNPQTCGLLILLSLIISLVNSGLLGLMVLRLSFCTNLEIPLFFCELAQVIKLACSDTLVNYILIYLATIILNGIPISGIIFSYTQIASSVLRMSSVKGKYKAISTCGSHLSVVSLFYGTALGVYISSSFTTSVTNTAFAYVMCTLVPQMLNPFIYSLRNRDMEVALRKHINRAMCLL
Summary of the method: as §1

UniProt Q8VFP5 = target: T3, UniProt Q8VFP5
T3 sequence (whole entry): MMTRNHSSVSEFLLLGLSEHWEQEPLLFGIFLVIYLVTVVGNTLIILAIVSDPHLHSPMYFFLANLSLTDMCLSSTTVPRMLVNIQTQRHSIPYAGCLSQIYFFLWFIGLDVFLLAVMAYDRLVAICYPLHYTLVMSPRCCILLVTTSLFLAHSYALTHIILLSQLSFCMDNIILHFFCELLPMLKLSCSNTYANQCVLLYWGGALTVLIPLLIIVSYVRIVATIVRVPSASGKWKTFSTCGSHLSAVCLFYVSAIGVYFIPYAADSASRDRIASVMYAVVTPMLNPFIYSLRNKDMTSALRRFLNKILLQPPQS
Summary of the method: as §1

UniProt Q8VG01 = target: T4, UniProt Q8VG01
T4 sequence (whole entry): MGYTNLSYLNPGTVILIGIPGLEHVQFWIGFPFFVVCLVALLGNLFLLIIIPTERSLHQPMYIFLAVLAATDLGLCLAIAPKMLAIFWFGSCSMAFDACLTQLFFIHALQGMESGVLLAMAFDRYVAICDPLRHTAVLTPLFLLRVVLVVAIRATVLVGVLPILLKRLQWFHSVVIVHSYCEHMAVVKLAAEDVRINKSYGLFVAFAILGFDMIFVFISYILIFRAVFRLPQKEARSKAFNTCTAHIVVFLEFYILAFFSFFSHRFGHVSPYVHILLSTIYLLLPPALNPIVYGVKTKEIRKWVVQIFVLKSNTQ
Summary of the method: as §1

UniProt Q8VG27 = target: T5, UniProt Q8VG27
T5 sequence (whole entry): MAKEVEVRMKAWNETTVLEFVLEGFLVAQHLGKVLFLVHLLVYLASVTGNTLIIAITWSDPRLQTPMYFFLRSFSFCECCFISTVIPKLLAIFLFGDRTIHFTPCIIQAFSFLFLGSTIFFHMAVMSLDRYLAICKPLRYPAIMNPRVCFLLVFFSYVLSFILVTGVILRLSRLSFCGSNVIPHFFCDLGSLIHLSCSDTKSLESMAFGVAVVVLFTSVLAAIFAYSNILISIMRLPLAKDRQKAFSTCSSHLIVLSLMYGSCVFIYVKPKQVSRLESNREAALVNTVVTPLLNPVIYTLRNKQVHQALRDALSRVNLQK
Summary of the method: as §1

UniProt Q8VG53 = target: T6, UniProt Q8VG53
T6 sequence (whole entry): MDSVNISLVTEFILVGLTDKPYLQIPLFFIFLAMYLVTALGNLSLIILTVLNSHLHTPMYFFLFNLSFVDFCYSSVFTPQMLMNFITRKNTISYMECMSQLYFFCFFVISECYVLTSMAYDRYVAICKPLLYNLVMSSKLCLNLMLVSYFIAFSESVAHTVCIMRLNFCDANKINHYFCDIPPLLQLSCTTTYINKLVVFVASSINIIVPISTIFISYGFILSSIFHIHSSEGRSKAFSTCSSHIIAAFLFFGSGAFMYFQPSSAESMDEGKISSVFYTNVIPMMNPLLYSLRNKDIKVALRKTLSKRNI
Summary of the method: as §1

UniProt Q8VG64 = target: T7, UniProt Q8VG64
T7 sequence (whole entry): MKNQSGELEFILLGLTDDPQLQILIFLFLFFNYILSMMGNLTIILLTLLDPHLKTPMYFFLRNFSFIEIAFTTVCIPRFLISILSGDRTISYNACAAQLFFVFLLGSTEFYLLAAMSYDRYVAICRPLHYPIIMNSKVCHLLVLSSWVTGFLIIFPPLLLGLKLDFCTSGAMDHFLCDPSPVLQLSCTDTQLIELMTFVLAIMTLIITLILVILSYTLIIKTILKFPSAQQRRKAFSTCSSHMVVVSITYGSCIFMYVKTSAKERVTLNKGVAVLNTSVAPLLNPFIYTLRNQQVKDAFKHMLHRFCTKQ
Summary of the method: as §1

UniProt Q8VGB9 = target: T8, UniProt Q8VGB9
T8 sequence (whole entry): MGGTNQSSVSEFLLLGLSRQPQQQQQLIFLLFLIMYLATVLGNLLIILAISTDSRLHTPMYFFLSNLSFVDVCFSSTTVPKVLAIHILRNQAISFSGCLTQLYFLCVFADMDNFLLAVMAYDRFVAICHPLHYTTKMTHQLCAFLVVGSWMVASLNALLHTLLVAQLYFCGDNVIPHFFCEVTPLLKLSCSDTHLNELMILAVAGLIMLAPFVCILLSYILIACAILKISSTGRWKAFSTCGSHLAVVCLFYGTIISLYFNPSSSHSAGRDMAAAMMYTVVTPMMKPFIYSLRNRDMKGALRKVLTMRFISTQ
Summary of the method: as §1

UniProt Q8VGC6 = target: T9, UniProt Q8VGC6
T9 sequence (whole entry): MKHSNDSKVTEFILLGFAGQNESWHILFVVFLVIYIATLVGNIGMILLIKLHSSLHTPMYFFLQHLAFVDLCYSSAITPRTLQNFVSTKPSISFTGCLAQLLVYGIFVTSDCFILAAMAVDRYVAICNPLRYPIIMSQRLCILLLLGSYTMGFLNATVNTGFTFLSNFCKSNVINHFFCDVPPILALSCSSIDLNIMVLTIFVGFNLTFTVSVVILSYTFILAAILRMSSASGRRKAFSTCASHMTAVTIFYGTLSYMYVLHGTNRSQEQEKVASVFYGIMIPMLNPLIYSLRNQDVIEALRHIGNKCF
Summary of the method: as §1

UniProt Q8VGJ3 = target: T10, UniProt Q8VGJ3
T10 sequence (whole entry): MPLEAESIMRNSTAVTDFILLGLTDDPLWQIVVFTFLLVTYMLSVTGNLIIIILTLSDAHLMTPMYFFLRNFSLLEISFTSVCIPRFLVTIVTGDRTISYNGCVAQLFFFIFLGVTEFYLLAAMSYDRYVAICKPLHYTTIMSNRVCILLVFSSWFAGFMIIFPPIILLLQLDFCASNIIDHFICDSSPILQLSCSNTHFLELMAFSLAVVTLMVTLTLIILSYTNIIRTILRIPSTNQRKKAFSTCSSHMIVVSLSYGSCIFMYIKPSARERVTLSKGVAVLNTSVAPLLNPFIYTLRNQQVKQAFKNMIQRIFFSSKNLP
Summary of the method: as §1

Measured: odorant receptor agonist call

O=CC=Cc1ccccc1
inactive: all assays above

COc1ccc(C=O)cc1
inactive: all assays above
